Where two headings read alike, the source gives them in different places. Bounds are passed on as bounds.

This note sets out measurements from PMC3480199 (Journal of medicinal chemistry, 2012).

The subject of one data set is T. brucei cells. Nature of the data set: Protein synthesis inhibition assay. As to conditions: 4 h, concentrations 1 to 16 times the 48 hour EC50. The data set is classed as cell-based, Trypanosoma brucei. Summed up:
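Mid-log bloodstream-form T. brucei (5×10^5 cells/well) in HMI-9 medium, given test compound in triplicate and preincubated 15 min, with a no-drug control on each plate. Cells cultured with 3H-histidine; filters counted by scintillation.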

In data set [1] the target is T1, human mitochondrial MetRS (Homo sapiens, UniProt Q96GW9).
T1 sequence (Q96GW9 30-593): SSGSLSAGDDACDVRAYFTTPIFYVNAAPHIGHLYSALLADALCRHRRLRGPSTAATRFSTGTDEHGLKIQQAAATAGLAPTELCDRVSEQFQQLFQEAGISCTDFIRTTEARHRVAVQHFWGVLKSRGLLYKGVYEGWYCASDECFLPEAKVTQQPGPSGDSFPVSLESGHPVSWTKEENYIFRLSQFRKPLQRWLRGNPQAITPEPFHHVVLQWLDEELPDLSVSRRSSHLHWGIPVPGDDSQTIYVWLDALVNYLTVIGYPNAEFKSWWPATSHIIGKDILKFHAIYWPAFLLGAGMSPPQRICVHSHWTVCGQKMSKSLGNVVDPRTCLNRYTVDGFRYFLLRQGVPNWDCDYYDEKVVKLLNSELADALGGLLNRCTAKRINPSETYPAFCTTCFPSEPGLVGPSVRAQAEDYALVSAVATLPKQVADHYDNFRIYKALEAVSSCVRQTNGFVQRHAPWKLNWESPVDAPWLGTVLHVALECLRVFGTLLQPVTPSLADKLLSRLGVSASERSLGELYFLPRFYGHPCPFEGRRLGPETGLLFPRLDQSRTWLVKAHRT
Nature of the data set: Human mitochondrial methionyl-tRNA synthetase aminoacylation assay. The data set is classed as biochemical. The method in brief: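 Recombinant enzyme (20 nM) preincubated 15 min with 12 serial two-fold dilutions of test compound in 50 mM Tris-HCl pH 8.0, 2.5 mM MgCl2, 2.5 mM KCl, 0.2 mM spermine, 0.2 mg/mL BSA, 2.5 mM DTT, 1 U/mL pyrophosphatase. Started with 200 μg/mL E. coli tRNA, 2.5 mM ATP, 250 nM [3H]methionine; 120 min, 37°C. Filtered, TCA-washed, scintillation-counted in quadruplicate; IC50 by sigmoidal nonlinear regression.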

Data set [2] concerns CRL-8155 human lymphoblast cell line. Nature of the data set: Mammalian cell growth inhibition assay. The data set is classed as cell-based. As to conditions: CRL8155, 48 h, read-out: CRL-8155 IC50.
In another data set the test system is T. brucei rhodesiense. Nature of the data set: Efficacy studies in mice. The format is in vivo. The following applies: 50 mg/kg oral every 12 h for 4 days.
For data set [3], the system named is MDR1-MDCKII cells. In words: MDR1-MDCKII assay. The following applies: 3 μM.
For data set [4], the system named is MDR1-MDCKII cells. As to conditions: dog, MDCK-MDR1, 60 min, 3 μM.

In the case of `C[C@@H]1C[C@@H]([C@H](O)CC2CC(=O)NC(=O)C2)C(=O)[C@@H](C)C1` [cycloheximide], in the data set with T. brucei cells, the “Incorporation of 3H-amino acid into proteins” value (shortened to “Incorporation”) is “dose dependent decrease”. The IC50 is the midpoint of a concentration-inhibition curve. `O=C(NCCCNCc1cc(Cl)cc(Cl)c1)Nc1ccccc1` [Compound 2, 1-(3-(3,5-Dichlorobenzylamino)propyl)-3-phenylurea]: the IC50 in data set [1] is > 10 µM; in data set [2], 12 µM. For the same compound, the “Selectivity Index Human IC50 / T. brucei IC50” value in data set [1] (human mitochondrial MetRS IC50 over T. brucei MetRS IC50) is listed as >175. Take `O=C(NCCCNCc1cc(Cl)cc(Cl)c1)Nc1cccc(F)c1` [Compound 18]: the IC50 came to 4.25 µM in data set [1] and 43.2 µM in data set [2]. On the same counts, the results for `COc1cc(Cl)cc(CNCCCNC(=O)Nc2ccsc2)c1` [Compound 27, 1-[3-(3-Chloro-5-methoxy-benzylamino)-propyl]-3-thiophen-3-yl-urea] are 6.59 µM and 22 µM.

On to `O=C(NCCCNCc1cc(Cl)cc(Cl)c1)Nc1cccs1` [Compound 28], for which the IC50 turned out to be 3.06 µM in data set [1] and 9.5 µM in data set [2].

In data set [1], `O=C(NCCCNCc1cc(Cl)cc(Cl)c1)Nc1ccsc1` [Compound 26, 1-[3-(3,5-Dichloro-benzylamino)-propyl]-3-thiophen-3-yl-urea] came in with an IC50 of 4.35 µM. In addition, the IC50 in data set [2] is 12 µM. In the data set on T. brucei rhodesiense, the Extension of survival was determined as 1 days and the “Toxicity in treated mice” value is reported as “No toxicity”. Also, the “Incorporation” value with T. brucei cells is “dose dependent decrease”. Consider `CC(C)CN(C[C@@H](O)[C@H](Cc1ccccc1)NC(=O)O[C@H]1CCOC1)S(=O)(=O)c1ccc(N)cc1` [Amprenavir], for which the “AQ (typical control value)” value in the data set on MDR1-MDCKII cells [3] is > 0.5.

Take `NCCCC(N)(C(=O)O)C(F)F` (stereo not shown) [DFMO, difluoromethylornithine]: the “Incorporation” value in the data set with T. brucei cells was “did not result in a dose dependent decrease”.

Take `COc1cc(Cl)cc(CNCCCNC(=O)Nc2ccccc2)c1` [Compound 4]: the IC50 in data set [1] turned out to be 8.35 µM; in data set [2] it was 20 µM. As for `Oc1cc(NCCCNCc2cc(Cl)cc(Cl)c2)nc2ccccc12` [Compound 1], the “Incorporation” value in the data set on T. brucei cells is “dose dependent decrease”. On to `O=C(NCCCNCc1cc(Cl)cc(Cl)c1)Nc1cccc(O)c1` [Compound 17], for which the IC50 in data set [1] was 5.43 µM; in data set [2], 12 µM. On the same counts, the results for `O=C(NCCCNCc1cc(Cl)cc(Cl)c1)Nc1ccccc1O` [Compound 16] are 3.72 µM and > 20 µM. With `CC(C)NCC(O)COc1cccc2ccccc12` (stereo not shown) [Propranolol], the “AQ (typical control value)” value in the data set with MDR1-MDCKII cells [4] is on record as < 0.5.
